Calls of active or inactive are those of the source. No cut-off for these calls is given here.
How the values were obtained:
[1] = system: Huh-7; assay: Induction of apoptosis in human HuH7 cells assessed as nuclear condensation at 10 uM after 48 hrs by Hoechst 33258 staining-based immunofluorescence microscopy; assay type: functional, cell-based
In short: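 Cells on coverslips were incubated overnight, then treated with 10 µM compound or DMSO for 48 h. They were washed in ice-cold PBS, fixed in cold methanol for 10 min, and stained with 1 µg/mL Hoechst 33258 for 5 min in the dark. Nuclei were examined by fluorescence microscopy with a 40x objective.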

[2] = target: T1, Mitogen-activated protein kinase kinase kinase 5 (Homo sapiens) (UniProt Q99683); assay: Activation of ASK1 in human Mahlavu cells assessed as Ser966 phosphorylation after 24 to 48 hrs by Western blot analysis; assay type: cell-based
T1 sequence (whole entry): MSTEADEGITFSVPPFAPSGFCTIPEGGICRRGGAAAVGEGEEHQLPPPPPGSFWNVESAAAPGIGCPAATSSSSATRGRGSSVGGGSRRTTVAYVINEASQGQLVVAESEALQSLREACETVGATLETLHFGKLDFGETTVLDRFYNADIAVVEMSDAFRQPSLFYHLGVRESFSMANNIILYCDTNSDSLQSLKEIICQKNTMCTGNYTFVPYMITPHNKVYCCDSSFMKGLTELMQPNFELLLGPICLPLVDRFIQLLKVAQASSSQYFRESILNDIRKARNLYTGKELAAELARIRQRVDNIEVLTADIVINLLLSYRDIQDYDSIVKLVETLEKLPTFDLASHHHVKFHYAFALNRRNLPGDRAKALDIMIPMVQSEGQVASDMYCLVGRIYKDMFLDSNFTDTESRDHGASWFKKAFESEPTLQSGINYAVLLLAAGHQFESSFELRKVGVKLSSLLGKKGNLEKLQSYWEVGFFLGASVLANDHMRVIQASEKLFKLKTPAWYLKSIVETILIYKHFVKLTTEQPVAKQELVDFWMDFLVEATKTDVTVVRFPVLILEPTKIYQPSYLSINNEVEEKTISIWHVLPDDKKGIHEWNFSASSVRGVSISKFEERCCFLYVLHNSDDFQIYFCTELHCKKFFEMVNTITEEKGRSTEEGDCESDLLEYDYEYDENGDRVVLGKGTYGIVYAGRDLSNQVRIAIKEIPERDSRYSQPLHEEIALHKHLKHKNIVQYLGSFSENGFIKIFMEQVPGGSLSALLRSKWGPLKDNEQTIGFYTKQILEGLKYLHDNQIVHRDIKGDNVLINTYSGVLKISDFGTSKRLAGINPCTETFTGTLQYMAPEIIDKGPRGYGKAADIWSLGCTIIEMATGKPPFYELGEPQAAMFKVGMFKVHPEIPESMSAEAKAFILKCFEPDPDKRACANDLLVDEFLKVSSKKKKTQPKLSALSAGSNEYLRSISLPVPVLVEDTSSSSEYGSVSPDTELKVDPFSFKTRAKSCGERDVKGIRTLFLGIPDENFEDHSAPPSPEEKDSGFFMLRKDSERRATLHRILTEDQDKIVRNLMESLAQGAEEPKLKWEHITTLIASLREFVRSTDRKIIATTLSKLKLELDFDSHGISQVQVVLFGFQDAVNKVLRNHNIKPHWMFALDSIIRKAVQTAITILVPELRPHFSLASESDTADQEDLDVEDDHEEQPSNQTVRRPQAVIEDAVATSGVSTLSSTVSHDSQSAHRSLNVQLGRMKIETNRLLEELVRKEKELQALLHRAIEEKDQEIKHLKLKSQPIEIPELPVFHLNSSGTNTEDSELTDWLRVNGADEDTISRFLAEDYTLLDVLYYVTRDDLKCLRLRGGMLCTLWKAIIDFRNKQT
In short: (§1)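 Cells were exposed to compound or DMSO control for 24 or 48 h. Lysates were loaded at […] protein per lane and immunoblotted with antibodies diluted 1:100 to 1:500 in 5% BSA-TBS-T. Targets were p-Akt (Ser473), Akt, p-GSK3-α/β (Ser21/9), GSK3-α/β, SAPK/JNK, p-SAPK/JNK (Thr183/Tyr185), PARP, p-β-catenin, β-catenin, cyclin D1, p-ASK1 (S83) and p-ASK1 (S966). Actin served as the loading control.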

[3] = target: Glycogen synthase kinase-3 beta (Homo sapiens) (UniProt P49841); assay: Inhibition of GSK3beta phosphorylation in human HuH7 cells after 24 to 48 hrs by Western blot analysis; assay type: cell-based; settings: Huh-7; in short: as §1
[4] = target: RAC-alpha serine/threonine-protein kinase (Homo sapiens) (UniProt P31749); assay: Inhibition of Akt phosphorylation in human Mahlavu cells after 24 to 48 hrs by Western blot analysis; assay type: cell-based; in short: as §1
[5] = target: RAC-alpha serine/threonine-protein kinase (Homo sapiens) (UniProt P31749); assay: Inhibition of Akt phosphorylation in human HuH7 cells after 24 to 48 hrs by Western blot analysis; assay type: cell-based; settings: Huh-7; in short: as §1
[6] = target: T2, Catenin beta-1 (Homo sapiens) (UniProt P35222); assay: Induction of beta-catenin phosphorylation in human HuH7 cells after 24 to 48 hrs by Western blot analysis; assay type: cell-based; settings: Huh-7; in short: as §1
T2 sequence (whole entry): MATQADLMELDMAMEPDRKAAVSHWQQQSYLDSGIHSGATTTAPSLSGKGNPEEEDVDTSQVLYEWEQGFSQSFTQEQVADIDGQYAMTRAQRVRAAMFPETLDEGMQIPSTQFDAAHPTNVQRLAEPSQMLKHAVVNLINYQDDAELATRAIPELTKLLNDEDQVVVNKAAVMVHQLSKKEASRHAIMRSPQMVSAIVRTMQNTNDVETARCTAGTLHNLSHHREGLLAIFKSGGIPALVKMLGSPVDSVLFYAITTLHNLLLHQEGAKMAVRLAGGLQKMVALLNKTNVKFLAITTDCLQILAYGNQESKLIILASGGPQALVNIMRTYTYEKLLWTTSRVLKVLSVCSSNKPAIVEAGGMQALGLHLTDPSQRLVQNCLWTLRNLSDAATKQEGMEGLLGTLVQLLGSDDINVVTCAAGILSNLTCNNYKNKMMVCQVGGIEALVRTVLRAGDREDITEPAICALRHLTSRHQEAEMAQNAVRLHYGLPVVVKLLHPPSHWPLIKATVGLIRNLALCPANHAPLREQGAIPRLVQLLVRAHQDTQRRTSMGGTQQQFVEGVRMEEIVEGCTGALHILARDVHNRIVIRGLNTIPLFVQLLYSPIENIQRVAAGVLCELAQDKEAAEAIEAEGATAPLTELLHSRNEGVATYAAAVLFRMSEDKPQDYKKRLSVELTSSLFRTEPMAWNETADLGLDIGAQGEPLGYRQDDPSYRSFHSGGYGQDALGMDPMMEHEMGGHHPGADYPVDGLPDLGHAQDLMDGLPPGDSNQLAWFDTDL

[7] = system: Mahlavu; assay: Induction of oxidative stress in human Mahlavu cells assessed as ROS accumulation at 10 uM after 48 hrs by DCFH-DA staining based fluorescence microscopy; assay type: functional, cell-based
In short: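 Cells in 6-well dishes were treated with 10 µM compound or DMSO for 48 h. They were washed in PBS and stained for 15 min at 37°C in the dark with DCFH-DA solution (1 mM DCFH-DA, 10 mM glucose, 10 mM HEPES in PBS). After three PBS washes, cells were viewed by fluorescence microscopy. Selenium-deficient serum-free medium culture served as the positive control.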

RAC-alpha serine/threonine-protein kinase (Homo sapiens), sequence (P31749 whole entry): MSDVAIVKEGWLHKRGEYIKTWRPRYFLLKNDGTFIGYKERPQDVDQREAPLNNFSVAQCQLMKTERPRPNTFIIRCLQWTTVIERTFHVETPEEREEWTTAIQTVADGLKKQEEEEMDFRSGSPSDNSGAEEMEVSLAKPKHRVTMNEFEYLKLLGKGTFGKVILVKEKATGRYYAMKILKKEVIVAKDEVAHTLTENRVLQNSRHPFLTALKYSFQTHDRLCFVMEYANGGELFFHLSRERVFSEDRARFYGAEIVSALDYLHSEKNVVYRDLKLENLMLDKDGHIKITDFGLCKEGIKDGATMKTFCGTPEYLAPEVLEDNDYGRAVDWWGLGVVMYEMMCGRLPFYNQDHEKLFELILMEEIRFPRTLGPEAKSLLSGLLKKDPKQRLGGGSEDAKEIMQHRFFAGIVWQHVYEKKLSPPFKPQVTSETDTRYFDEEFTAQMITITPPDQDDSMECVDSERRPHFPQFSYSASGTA
Glycogen synthase kinase-3 beta (Homo sapiens), sequence (P49841 whole entry, looked up): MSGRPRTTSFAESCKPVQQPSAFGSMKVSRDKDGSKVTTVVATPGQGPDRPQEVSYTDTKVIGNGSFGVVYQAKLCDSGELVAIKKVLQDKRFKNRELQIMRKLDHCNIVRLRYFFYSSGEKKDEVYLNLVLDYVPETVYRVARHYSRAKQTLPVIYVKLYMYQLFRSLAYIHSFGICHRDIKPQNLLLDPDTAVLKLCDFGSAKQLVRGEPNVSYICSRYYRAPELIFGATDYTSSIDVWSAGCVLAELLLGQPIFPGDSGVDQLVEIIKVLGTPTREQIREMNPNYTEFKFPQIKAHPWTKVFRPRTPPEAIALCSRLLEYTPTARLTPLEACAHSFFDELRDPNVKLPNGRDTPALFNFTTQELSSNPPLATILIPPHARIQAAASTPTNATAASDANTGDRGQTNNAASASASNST

Row | Activity [2] | inhibition [3] | inhibition [4] | inhibition [5] | Activity [6] | Compound | Activity [1] | Activity [7]
1 | Active | Active | Active | Active | Active | COc1ccc(C2=Nn3c(nnc3C(C)c3ccc(CC(C)C)cc3)SC2)cc1 (centres undefined) | Active | Active
2 | Active | Active | Active | Active | Active | Cc1ccc(C2=Nn3c(nnc3C(C)c3ccc(CC(C)C)cc3)SC2)cc1 (centres undefined) | Active | Active

— ChEMBL document CHEMBL3751842, “Novel triazolothiadiazines act as potent anticancer agents in liver cancer cells through Akt and ASK-1 proteins” (Bioorg Med Chem, 2016)
